# Screens as filed in PubChem.
# MC4R antag cAMP – human MC4R antagonism in cAMP assay | P32245 | MC4R-expressing cells, MTII-stimulated cAMP, LANCE TR-FRET | inhibition, % at 6.5 µM | 0.48% of 360,000 active;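 active = inhibition above its plate's cutoff, the mean of tested wells on that plate plus 3 SD, cut at about 29% in these data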;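 also: 0% = Melanotan II alone and 100% = Melanotan II plus saturating MCL0020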
#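 System: U2OS-MC4R stable cell line; Technique: Eu-cAMP/anti-cAMP TR-FRET, emission 671 nm; Repeats: single well per compound; Also added: Melanotan II; Dosing: one concentration, 6.5 µM nominal; Schedule: 30-min compound, 1-h challenge, 1-h detection, room temperature.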
# MPTP block – permeability transition pore inhibition; AID 602449; inhibition, % at 10 µM; isolated mouse mitochondria, Ca2+ swelling absorbance, 30 min; 1.4% of 360,000 active;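 active = inhibition of 50% or more, scaled per plate between neutral and stimulator controls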;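 also: 0% = DMSO wells given calcium and 100% = 1 mM EGTA wells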
# MC4R ag barr – human MC4R agonism via beta-arrestin; P32245; U2OS MC4R beta-arrestin complementation, luminescence; percent of melanotan II response, DMSO zero; activation, % at 8.9 µM; 0.98% of 360,000 active; AID 540308;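 active = activation above a per-plate cutoff, the mean activation of sample wells on that plate plus 3 SD, cut at about 8% in these data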
# SMARCA2 activ – increases SMARCA2 function in MMTV reporter cells. MG213 cells, MMTV-luciferase reporter, dexamethasone, overnight. activation, % at 9.1 µM. 1% of 370,000 active; in the data active = activation above about 7.8%;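 also: 0% = vehicle wells and 100% = reference activator wells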
# ATG4B inhibitor – inhibitors of human ATG4B cysteine protease | Q9Y4P1 | ATG4B cleavage of LC3-PLA2, NBD-HPC fluorescence, 1 h | inhibition, % at 8.33 µM | 0.51% of 340,000 active | AID 504462; in the data active = inhibition above about 40%
# Target sequence (Q9Y4P1 whole entry, looked up): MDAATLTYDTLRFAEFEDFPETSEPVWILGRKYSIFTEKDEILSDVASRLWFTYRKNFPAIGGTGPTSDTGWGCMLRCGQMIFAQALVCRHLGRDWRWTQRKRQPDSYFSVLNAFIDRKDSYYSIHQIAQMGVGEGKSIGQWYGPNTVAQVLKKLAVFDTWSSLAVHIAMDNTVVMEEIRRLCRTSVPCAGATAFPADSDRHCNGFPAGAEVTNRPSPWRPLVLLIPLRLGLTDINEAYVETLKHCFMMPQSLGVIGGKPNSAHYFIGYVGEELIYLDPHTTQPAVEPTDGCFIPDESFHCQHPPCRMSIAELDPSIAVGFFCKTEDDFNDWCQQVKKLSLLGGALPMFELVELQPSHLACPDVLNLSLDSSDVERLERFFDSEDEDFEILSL
# MPTP counter – mitochondrial membrane potential, counter-screen. inhibition, % at 10 µM. isolated mitochondria, Rhodamine 123 fluorescence. 78% of 5,000 active. shares compounds with MPTP block; in the data active = inhibition above about 22%;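 also: 0% = DMSO vehicle and 100% = positive control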
# MPTP swell DR – dose response confirmation of mitochondrial permeability transition pore inhibitors; isolated mitochondria swelling, absorbance; IC50, µM; 58% of 780 active; shares compounds with MPTP block; in the data active = IC50 below about 20 µM
# MPTP cs DR – MPTP inhibitor counter-screen activity, dose response. shares compounds with MPTP block. isolated mitochondria counterscreen, fluorescence read-out. IC50, µM. 49% of 780 active. AID 651564; in the data active = IC50 below about 80 µM
# The depositor's hits bear a star; i = inactive; / = not tested or not shown. An excerpt weighted towards active compounds, which were near 4.1% of everything screened.
SMILES,MC4R antag cAMP,MPTP block,MC4R ag barr,SMARCA2 activ,ATG4B inhibitor,MPTP counter,others
CCOC(=O)c1sc(NC(=O)CSc2nc(-c3ccco3)cc(C(F)(F)F)n2)c(C#N)c1C,7,84*,2,0,-1,7,MPTP swell DR=4*;MPTP cs DR=<2.5*
O=C(N/N=C/c1ccccc1Cl)c1[nH]c2ccc(Br)cc2c1-c1ccccc1,-26,82*,-3,0,8,88*,
CC(=O)N1CCCN(S(=O)(=O)c2ccc3c(c2)c(=O)n(C)c(=O)n3C)CC1,/,/,/,-3,/,/,
COC(=O)c1cc(-c2c(C)noc2C)c(=O)n2c1CCC2,/,/,/,3,/,/,
c1ccc(COC2CCCN(Cc3nc(-c4cnccn4)no3)C2)cc1 (centres undefined),-5,0,2,1,-10,/,
CCN(CC)CC(=O)Nc1c(C)cccc1C,3,/,0,-7,2,/,
COc1ccc(CSCCNC(=S)Nc2ccccc2)cc1Cl,0,78*,0,-2,13,90*,
CCOC(=O)c1c(NC(=O)CSc2nc3ccccc3o2)sc(C(C)=O)c1C,-1,101*,-2,3,-6,75*,
CC(=O)Nc1ccc(S(=O)(=O)Nc2ccc3nc(C)sc3c2)cc1,16,59*,0,-3,2,83*,
CC(C)(C)c1cnnn1-c1ccc(/C=N/Nc2ccc([N+](=O)[O-])cc2)cc1,3,74*,0,-1,-11,68*,
CCOC(=O)c1c(NC(=O)Cn2cnc([N+](=O)[O-])n2)sc2c1CCCC2,-4,0,2,-2,-5,/,
Cc1ccsc1S(=O)(=O)n1c(CN2CCOCC2)nc2ccccc21,/,/,/,3,/,/,
CCN(C[C@H]1N[C@@](Cc2ccccc2)(C(=O)OC)[C@H]2C(=O)N(Cc3ccccc3)C(=O)[C@@H]12)C(=O)Nc1ccc(C)cc1,14,2,0,-1,-15,/,
O=C(OC12CCCN(C1)/C(=C/c1cccnc1)C2)c1cccc(F)c1 (centres undefined),/,/,/,-3,/,/,
CCOC(=O)c1c(-c2ccccc2)csc1NC(=O)CSc1nnc(C)s1,11,67*,0,-4,-5,46*,
O=[N+]([O-])c1ccc(N2CCN(Cc3ccc4c(c3)OCO4)CC2)nc1,-3,0,0,-2,7,/,
CCn1c2ccccc2c2cc(NC(=O)COC(=O)c3cccc(F)c3F)ccc21,/,/,/,-1,/,/,
CC(C)c1ccc(NC(=O)c2csnn2)cc1,-1,-2,-1,2,-4,/,
CC(C)CN(/C=N/c1sc2c(c1C#N)CCCCC2)CC(C)C,-2,0,-4,-5,-1,/,
CC(/C=C1\SC(=S)N(NC(=O)c2ccc(C)cc2)C1=O)=C\c1ccccc1,3,0,0,/,1,/,
COc1ccccc1-c1cccc2c3c([nH]c12)[C@@H]1C[C@H]2[C@@H](CN1CC3)[C@H](C)ON2C,/,/,/,-1,/,/,
O=C(Nc1ccc(Nc2ccccc2)cc1)c1ccc(Cl)c([N+](=O)[O-])c1,10,67*,0,-4,5,64*,
COc1cc(OC)c(C#N)c(S(=O)(=O)Cc2ccccc2)c1,10,0,0,-4,-15,/,
OCCC(N1CCOCC1)C(O)(c1ccccc1)c1ccccc1 (centres undefined),/,/,/,1,/,/,
Cc1ccc(NC(=O)C2CCN(S(=O)(=O)c3ccc4c(c3)NC(=O)C(C)S4)CC2)cc1Cl (centres undefined),7,96*,-1,-9,3,97*,
CCCOc1ccc(C(=O)Nc2cccnc2)cc1,12,0,-1,2,6,/,
CN1CCN(c2ccc(S(=O)(=O)N3CCCCC3)cc2NC(=O)c2ccc3ccccc3c2)CC1,-1,67*,-1,4,-19,-15,MPTP swell DR=14*;MPTP cs DR=>80
O=C(CCSc1ccccc1Cl)Nc1cccc([N+](=O)[O-])c1,1,89*,3,3,17,84*,
CC(C)c1c(O)ccc2c1CC[C@H]1C(C)(C)CCC[C@]21C,9,98*,0,-5,6,11,MPTP swell DR=i;MPTP cs DR=16*
COc1cc(NS(=O)(=O)c2ccc(-n3cccn3)cc2)cc(OC)c1,-1,60*,-1,/,/,71*,
